Results from ChEMBL document CHEMBL1149252, “Synthesis and structure-activity relationships of 4-alkynyloxy phenyl sulfanyl, sulfinyl, and sulfonyl alkyl hydroxamates as tumor necrosis factor-alpha converting enzyme and matrix metalloproteinase inhibitors” (J Med Chem, 2004).
Active and inactive are the calls of the source. The calls are words filed in the database; no cut-off is given here.

How the values were obtained:
Interstitial collagenase [1] = molecular target: T1, Interstitial collagenase (Homo sapiens, UniProt P03956)
[2] = molecular target: T2, Matrix metalloproteinase-9 (Homo sapiens, UniProt P14780)
Collagenase 3 [3] = molecular target: T3, Collagenase 3 (Homo sapiens, UniProt P45452)
Interstitial collagenase [4] = molecular target: T1, Interstitial collagenase; assay: Inhibition of MMP1 at 10 uM
Summary of the method: (§1)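 Cell-free assay on isolated enzyme (MMP-1, MMP-9, MMP-13 or TACE). Percent inhibition was read at a single 10 μM inhibitor concentration, with samples run in triplicate and the mean reported. Full dose-response curves were generated only where inhibition at 10 μM reached 60%.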

[5] = molecular target: T2, Matrix metalloproteinase-9; assay: Inhibition of MMP9 at 10 uM
Summary of the method: as §1

Collagenase 3 [6] = molecular target: T3, Collagenase 3; assay: Inhibition of MMP13 at 10 uM
Summary of the method: as §1

THP-1 = assay: Inhibition of LPS-stimulated TNFalpha production in human THP1 cells at 3 uM by ELISA; assay type: functional
[7] = molecular target: T4, Disintegrin and metalloproteinase domain-containing protein 17 (Homo sapiens, UniProt P78536)
Mus musculus [8] = assay: Inhibition of LPS-stimulated TNFalpha production in mouse model at 100 mg/kg, po at 1 hrs; assay type: functional
Summary of the method: (§2)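 Mice received the compound orally. LPS was injected 30 min after dosing. Blood was drawn 1 h after LPS, and serum TNF-α was measured by ELISA. Results are expressed as % inhibition of LPS-induced TNF-α.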

Mus musculus [9] = assay: Inhibition of LPS-stimulated TNFalpha production in mouse model at 100 mg/kg, po at 12 hrs; assay type: functional
Mus musculus [10] = assay: Inhibition of LPS-stimulated TNFalpha production in mouse model at 10 mg/kg, po; assay type: functional, organism-based; parameters: dose 10 mg/kg
Summary of the method: as §2

[11] = molecular target: T4, Disintegrin and metalloproteinase domain-containing protein 17; assay: Inhibition of TACE at 10 uM
Summary of the method: as §1

Mus musculus [12] = assay: Inhibition of LPS-stimulated TNFalpha production in mouse model at 10 mg/kg, po at 1 hrs; assay type: functional
Summary of the method: as §2

Mus musculus [13] = assay: Inhibition of LPS-stimulated TNFalpha production in mouse model at 10 mg/kg, po at 12 hrs; assay type: functional, organism-based; parameters: dose 10 mg/kg

T1 sequence (P03956 whole entry): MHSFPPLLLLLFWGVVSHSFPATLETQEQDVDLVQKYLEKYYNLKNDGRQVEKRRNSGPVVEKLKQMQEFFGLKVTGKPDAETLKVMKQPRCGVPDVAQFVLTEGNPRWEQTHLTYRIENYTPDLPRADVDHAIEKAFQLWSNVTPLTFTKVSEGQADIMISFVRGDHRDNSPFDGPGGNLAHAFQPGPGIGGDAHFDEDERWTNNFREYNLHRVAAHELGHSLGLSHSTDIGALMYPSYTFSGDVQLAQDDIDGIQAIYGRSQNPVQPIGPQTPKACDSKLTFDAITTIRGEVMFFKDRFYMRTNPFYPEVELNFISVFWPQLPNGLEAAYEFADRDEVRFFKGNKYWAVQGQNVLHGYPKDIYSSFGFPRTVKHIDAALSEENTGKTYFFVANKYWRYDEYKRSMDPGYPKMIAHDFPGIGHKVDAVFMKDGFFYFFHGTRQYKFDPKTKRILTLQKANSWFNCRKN
T4 sequence (P78536 whole entry, the tested form may be a part): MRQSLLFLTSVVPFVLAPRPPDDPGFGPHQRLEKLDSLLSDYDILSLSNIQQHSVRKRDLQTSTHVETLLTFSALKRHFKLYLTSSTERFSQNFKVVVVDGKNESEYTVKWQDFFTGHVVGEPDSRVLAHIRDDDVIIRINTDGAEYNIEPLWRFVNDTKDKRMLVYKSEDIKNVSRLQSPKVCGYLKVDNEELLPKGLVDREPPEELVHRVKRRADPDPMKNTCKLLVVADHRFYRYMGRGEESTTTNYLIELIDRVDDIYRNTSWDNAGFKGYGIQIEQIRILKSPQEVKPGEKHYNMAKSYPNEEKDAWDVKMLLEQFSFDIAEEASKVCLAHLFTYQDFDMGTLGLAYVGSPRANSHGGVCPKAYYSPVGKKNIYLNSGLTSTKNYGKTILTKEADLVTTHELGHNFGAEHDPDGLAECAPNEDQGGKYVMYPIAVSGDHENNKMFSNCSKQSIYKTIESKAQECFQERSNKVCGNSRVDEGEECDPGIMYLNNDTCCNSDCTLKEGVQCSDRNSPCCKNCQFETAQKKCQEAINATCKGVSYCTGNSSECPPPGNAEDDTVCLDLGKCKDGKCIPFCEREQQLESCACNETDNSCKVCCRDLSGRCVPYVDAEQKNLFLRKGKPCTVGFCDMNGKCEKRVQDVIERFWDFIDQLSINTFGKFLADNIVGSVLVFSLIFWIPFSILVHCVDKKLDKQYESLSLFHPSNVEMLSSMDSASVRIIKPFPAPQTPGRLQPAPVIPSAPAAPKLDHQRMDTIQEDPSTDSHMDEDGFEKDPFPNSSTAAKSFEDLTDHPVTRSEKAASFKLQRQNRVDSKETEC
T2 sequence (P14780 whole entry): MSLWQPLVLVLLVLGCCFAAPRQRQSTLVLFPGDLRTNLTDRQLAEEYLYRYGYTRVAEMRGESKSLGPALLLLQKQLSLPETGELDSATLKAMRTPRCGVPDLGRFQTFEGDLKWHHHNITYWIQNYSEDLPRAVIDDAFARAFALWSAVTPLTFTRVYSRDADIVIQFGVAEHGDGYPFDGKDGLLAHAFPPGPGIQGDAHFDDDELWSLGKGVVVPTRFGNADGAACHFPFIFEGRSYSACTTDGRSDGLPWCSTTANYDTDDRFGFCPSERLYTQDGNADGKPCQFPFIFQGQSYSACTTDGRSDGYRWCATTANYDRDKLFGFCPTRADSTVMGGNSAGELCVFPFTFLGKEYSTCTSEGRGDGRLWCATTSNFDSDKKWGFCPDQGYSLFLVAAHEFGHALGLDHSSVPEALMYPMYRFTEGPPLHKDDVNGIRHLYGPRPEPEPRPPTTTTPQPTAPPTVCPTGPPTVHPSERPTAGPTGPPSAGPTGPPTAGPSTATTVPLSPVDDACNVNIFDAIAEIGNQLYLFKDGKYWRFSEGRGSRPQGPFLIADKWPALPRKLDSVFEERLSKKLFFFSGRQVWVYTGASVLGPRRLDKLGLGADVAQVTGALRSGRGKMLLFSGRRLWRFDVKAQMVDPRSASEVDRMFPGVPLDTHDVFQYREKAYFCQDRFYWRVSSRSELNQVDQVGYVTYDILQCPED

| Structure (SMILES) | IC50 (Interstitial collagenase [1]) [µM] | IC50 [2] [nM] | IC50 (Collagenase 3 [3]) [nM] | IC50 [7] [nM] | inhibition at 3 µM (THP-1) [%] | further results |
| --- | --- | --- | --- | --- | --- | --- |
| CCC#CCOc1ccc(S(=O)(=O)C2(C(=O)NO)CCN(Cc3ccc(Br)cc3)CC2)cc1 |  |  |  |  | 0 | inhibition (Interstitial collagenase [4]): 51%; inhibition [5]: 41%; inhibition (Collagenase 3 [6]): 40% |
| CC#CCOc1ccc(S(=O)(=O)C(C(=O)NO)C2CCN(C(=O)C3CC3)CC2)cc1 (configuration not stated) | > 10 | > 10000 | > 10000 | 54 | 71 |  |
| CC#CCOc1ccc(SC(C(=O)NO)C(C)C)cc1 (configuration not stated) | > 10 | > 10000 | > 10000 |  | 13 |  |
| CC#CCOc1ccc(S(=O)(=O)C(C(=O)NO)c2ccccc2)cc1 (configuration not stated) | 4.57 | 124 | 68 | 94 | 68 |  |
| CC#CCOc1ccc(S(=O)(=O)C2(C(=O)NO)CCN(Cc3ccc(OC)cc3)CC2)cc1 |  |  |  |  |  | inhibition in vivo at 100 mg/kg (Mus musculus [8]): 91%; inhibition in vivo at 100 mg/kg (Mus musculus [9]): 24%; Activity (Mus musculus [10]): inactive |
| CC#CCOc1ccc(S(=O)(=O)C2(C(=O)NO)CCN(Cc3ccc(Cl)cc3)CC2)cc1 |  |  |  |  | 66 | inhibition (Interstitial collagenase [4]): 52%; inhibition [5]: 52%; inhibition (Collagenase 3 [6]): 56%; inhibition in vivo at 100 mg/kg (Mus musculus [8]): 61%; inhibition in vivo at 100 mg/kg (Mus musculus [9]): 23%; Activity (Mus musculus [10]): inactive |
| CC#CCOc1ccc(S(=O)(=O)C(C(=O)NO)C2CC[S+]([O-])CC2)cc1 (configuration not stated) | > 10 | > 10000 | > 10000 | 39 | 14 |  |
| CC#CCOc1ccc(SC(C(=O)NO)C2CCCCC2)cc1 (configuration not stated) | > 10 | 3000 | 2000 |  | 5 |  |
| CC#CCOc1ccc([S@@+]([O-])[C@H](C(=O)NO)C(C)C)cc1 | 6.48 | 399 |  |  |  |  |
| CCCCCC[C@@H](C(=O)NO)[S@+]([O-])c1ccc(OC)cc1 (relative stereo) | 1.15 | 186 | 72 | 30 |  |  |
| CC#CCOc1ccc(SC2(C(=O)NO)CCN(C(=O)OC(C)(C)C)CC2)cc1 |  |  |  |  | 0 | inhibition (Interstitial collagenase [4]): 24%; inhibition [5]: 25%; inhibition [11]: 38% |
| CCCCCC[C@@H](C(=O)NO)[S@@+]([O-])c1ccc(OC)cc1 (relative stereo) | 1.51 | 148 | 18 | 375 |  |  |
| CC#CCOc1ccc(S(=O)(=O)C(C(=O)NO)c2ccc(OC)cc2)cc1 (configuration not stated) | > 10 | > 10000 | 3690 | 201 |  |  |
| O=C(NO)C1(S(=O)(=O)c2ccc(OCC#CCN3CCOCC3)cc2)CCN(Cc2ccc(Br)cc2)CC1 |  |  |  |  | 0 | inhibition (Interstitial collagenase [4]): 16%; inhibition [5]: 20%; inhibition (Collagenase 3 [6]): 63% |
| CC#CCOc1ccc(S(=O)(=O)C(C(=O)NO)C2CCSCC2)cc1 (configuration not stated) | > 10 | > 10000 | > 10000 | 113 | 15 |  |
| CC#CCOc1ccc([S@+]([O-])[C@H](CCCCCC)C(=O)NO)cc1 | 3.2 | 1000 | 150 | 12 | 35 |  |
| CC#CCOc1ccc(SC(C(=O)NO)c2ccccc2)cc1 (configuration not stated) | > 10 | > 10000 | > 10000 |  | 14 |  |
| CC#CCOc1ccc([S@@](=O)[C@H](C(=O)NO)c2ccccc2)cc1 | > 10 | > 10000 | > 10000 | 74 | 4 |  |
| CC#CCOc1ccc(SC(CCCCCC)C(=O)NO)cc1 (configuration not stated) | > 10 |  |  |  | 5 |  |
| CC#CCOc1ccc(SC2(C(=O)OCC)CCN(C(=O)OC(C)(C)C)CC2)cc1 |  |  |  |  | 0 | inhibition (Interstitial collagenase [4]): 26%; inhibition [5]: 21%; inhibition (Collagenase 3 [6]): 32%; inhibition [11]: 67% |
| CCCCCC#CCOc1ccc(S(=O)(=O)C2(C(=O)NO)CCN(Cc3ccc(Br)cc3)CC2)cc1 |  |  |  |  | 0 | inhibition (Interstitial collagenase [4]): 33%; inhibition [5]: 59%; inhibition (Collagenase 3 [6]): 60% |
| CC#CCOc1ccc([S+]([O-])C(C(=O)NO)c2ccccc2)cc1 (single isomer, unassigned) | > 10 | > 10000 | > 10000 |  | 74 |  |
| CC#CCOc1ccc([S@@+]([O-])[C@@H](CCCCCC)C(=O)NO)cc1 | 3 | 1500 | 900 | 4 | 67 |  |
| CC#CCOc1ccc([S@@](=O)[C@H](C(=O)NO)c2ccc(OC)cc2)cc1 | > 10 | > 10000 | > 10000 | 48 | 12 |  |
| CCCCCCC(Sc1ccc(OC)cc1)C(=O)NO (configuration not stated) |  |  |  |  |  | inhibition (Interstitial collagenase [4]): 9%; inhibition [5]: 67%; inhibition (Collagenase 3 [6]): 55% |
| COc1ccc(S(=O)(=O)C2(C(=O)NO)CCN(Cc3ccc(Br)cc3)CC2)cc1 |  |  |  |  | 0 |  |
| CC#CCOc1ccc(S(=O)(=O)N2CCSC(C)(C)[C@@H]2C(=O)NO)cc1 |  |  |  |  |  | inhibition in vivo at 10 mg/kg (Mus musculus [12]): 80%; Activity (Mus musculus [13]): inactive |

Continued, in another order:

| IC50 (Interstitial collagenase [1]) [µM] | IC50 [2] [nM] | IC50 (Collagenase 3 [3]) [nM] | IC50 [7] [nM] | Structure (SMILES) | inhibition at 3 µM (THP-1) [%] | further results |
| --- | --- | --- | --- | --- | --- | --- |
| 5.14 | 1260 | 107 |  | CC#CCOc1ccc(S(=O)(=O)C(C(=O)NO)C(C)C)cc1 (configuration not stated) |  |  |
| > 10 | > 10000 | > 10000 | 233 | CC#CCOc1ccc(S(=O)(=O)C(C(=O)NO)C2CCN(C(=O)c3ccccc3)CC2)cc1 (configuration not stated) | 28 |  |
| > 10 | > 10000 | > 10000 | 119 | CC#CCOc1ccc(S(=O)(=O)C(C(=O)NO)C2CCN(C(C)=O)CC2)cc1 (configuration not stated) | 31 |  |
| > 10 | > 10000 | > 10000 | 17 | CC#CCOc1ccc([S+]([O-])C(C(=O)NO)c2ccc(OC)cc2)cc1 (single isomer, unassigned) |  |  |
| 3.37 |  |  |  | CC#CCOc1ccc(S(=O)(=O)C2(C(=O)NO)CCN(Cc3ccc(Br)cc3)CC2)cc1 |  |  |
| > 10 | > 10000 | > 10000 |  | CC#CCOc1ccc(SC(C(=O)NO)c2ccc(OC)cc2)cc1 (configuration not stated) | 3 |  |
| > 10 | 2500 | 500 | 75 | CC#CCOc1ccc(S(=O)(=O)C(CCCCCC)C(=O)NO)cc1 (configuration not stated) | 6 |  |
| 0.096 | 18 | 7 | 69 | C#CCOc1ccc(S(=O)(=O)C2(C(=O)NO)CCN(Cc3ccccc3)CC2)cc1 | 0 |  |
| > 10 | > 10000 | > 10000 |  | CC#CCOc1ccc(S(=O)(=O)C(C(=O)NO)C2CCNCC2)cc1 (configuration not stated) |  |  |
|  |  |  | 80 | CC#CCOc1ccc(S(=O)(=O)C2(C(=O)NO)CCN(CC)CC2)cc1 | 35 | inhibition (Interstitial collagenase [4]): 44%; inhibition [5]: 31% |
| 3.96 | 10 | 5 | 72 | CCCCOc1ccc(S(=O)(=O)C2(C(=O)NO)CCN(Cc3ccc(Br)cc3)CC2)cc1 | 6 |  |
| 2.64 |  |  |  | CC#CCOc1ccc(S(=O)(=O)C2(C(=O)NO)CCN(Cc3ccccc3)CC2)cc1 |  |  |
|  | 6 | 3 |  | C#CCOc1ccc(S(=O)(=O)C2(C(=O)NO)CCN(Cc3ccc(Br)cc3)CC2)cc1 | 7 |  |
| > 10 | > 10000 | > 10000 |  | CC#CCOc1ccc(S(=O)(=O)C(C(=O)NO)C2CCOCC2)cc1 (configuration not stated) |  |  |
| > 10 | > 10000 |  |  | CC#CCOc1ccc(S(=O)(=O)C(C(=O)NO)C2CCCCC2)cc1 (configuration not stated) |  |  |
